Test results reported in ChEMBL document CHEMBL4831480, “Identification of First-in-Class Inhibitors of Kallikrein-Related Peptidase 6 That Promote Oligodendrocyte Differentiation” (J Med Chem, 2021).

Columns and labels:
Caspase-3 (Homo sapiens) = target: T1, Caspase-3 (Homo sapiens) (UniProt P42574); assay: Inhibition of Caspase-3 (unknown origin) assessed as inhibition of release of AMC fluorescent product using Ac-DEVD-AMC as substrate at 10 uM incubated for 30 mins by microplate reader relative to control
T1 sequence (whole entry): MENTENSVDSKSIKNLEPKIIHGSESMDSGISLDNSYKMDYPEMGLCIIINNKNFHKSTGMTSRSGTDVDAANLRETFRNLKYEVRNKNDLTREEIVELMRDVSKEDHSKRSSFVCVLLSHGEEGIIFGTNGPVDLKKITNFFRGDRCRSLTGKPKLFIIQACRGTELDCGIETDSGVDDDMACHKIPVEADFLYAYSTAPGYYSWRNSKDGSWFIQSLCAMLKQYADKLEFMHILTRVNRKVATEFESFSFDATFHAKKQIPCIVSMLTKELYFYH
Outline: (§1)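 Each inhibitor at 10 μM was preincubated 15 min at 37 °C with the protease at an optimized concentration in its own buffer. Reaction started with AMC substrate: Ac-VDVAD-AMC 25 μM (caspase-2), Ac-DEVD-AMC 10 μM (caspase-3), Ac-VEID-AMC 100 μM (caspase-6), Z-LR-AMC 50 μM (cathepsin L), Z-GGR-AMC 100 μM (tPA). Read for 30 min at 37 °C; % inhibition from initial rates versus DMSO; 3 independent experiments.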

[1] = target: Tissue-type plasminogen activator (Homo sapiens) (UniProt P00750); assay: Inhibition of tPA (unknown origin) assessed as inhibition of release of AMC fluorescent product using Z-GGR-AMC as substrate at 10 uM incubated for 30 mins by microplate reader relative to control; outline: as §1
Chain of Tissue-type plasminogen activator (Homo sapiens) (P00750 36-562 limits assumed): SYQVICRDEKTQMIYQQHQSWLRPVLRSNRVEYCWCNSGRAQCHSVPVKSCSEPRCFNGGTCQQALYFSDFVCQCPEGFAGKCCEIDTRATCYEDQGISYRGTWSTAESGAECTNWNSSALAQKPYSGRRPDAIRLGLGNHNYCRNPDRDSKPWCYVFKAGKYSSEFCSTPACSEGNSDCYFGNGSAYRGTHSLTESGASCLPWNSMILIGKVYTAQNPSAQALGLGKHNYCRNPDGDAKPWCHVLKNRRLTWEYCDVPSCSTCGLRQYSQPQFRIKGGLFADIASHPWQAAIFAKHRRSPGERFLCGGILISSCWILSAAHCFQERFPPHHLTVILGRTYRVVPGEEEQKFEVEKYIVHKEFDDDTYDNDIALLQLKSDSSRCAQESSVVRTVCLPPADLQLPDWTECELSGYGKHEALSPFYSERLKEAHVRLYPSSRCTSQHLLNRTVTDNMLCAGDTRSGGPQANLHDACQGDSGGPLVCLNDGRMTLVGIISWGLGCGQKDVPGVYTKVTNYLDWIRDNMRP

[2] = target: T2, Kallikrein-14 (Homo sapiens) (UniProt Q9P0G3); assay: Inhibition of KLK14 (unknown origin) assessed as inhibition of release of AMC fluorescent product using H-VPR-AMC as substrate at 10 uM incubated for 30 mins by microplate reader relative to control
T2 sequence (whole entry): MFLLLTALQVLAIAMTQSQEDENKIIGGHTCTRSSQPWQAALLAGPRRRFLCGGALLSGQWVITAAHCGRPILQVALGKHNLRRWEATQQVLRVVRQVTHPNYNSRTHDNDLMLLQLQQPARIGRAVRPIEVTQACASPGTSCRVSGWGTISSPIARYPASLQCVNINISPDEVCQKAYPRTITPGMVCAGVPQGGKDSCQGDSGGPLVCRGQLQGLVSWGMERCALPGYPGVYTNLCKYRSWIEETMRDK

Trypsin (Homo sapiens) = Trypsin (Homo sapiens) (UniProt P07477+P07478+P35030); assay: Inhibition of Trypsin (unknown origin) assessed as inhibition of release of AMC fluorescent product using […] as substrate at 10 uM incubated for 30 mins by microplate reader relative to control; format: protein assay
[3] = target: Kallikrein-5 (Homo sapiens) (UniProt Q9Y337); assay: Inhibition of KLK5 (unknown origin) assessed as inhibition of release of AMC fluorescent product using H-VPR-AMC as substrate at 10 uM incubated for 30 mins by microplate reader relative to control
Chain of Kallikrein-5 (Homo sapiens) (Q9Y337 whole entry): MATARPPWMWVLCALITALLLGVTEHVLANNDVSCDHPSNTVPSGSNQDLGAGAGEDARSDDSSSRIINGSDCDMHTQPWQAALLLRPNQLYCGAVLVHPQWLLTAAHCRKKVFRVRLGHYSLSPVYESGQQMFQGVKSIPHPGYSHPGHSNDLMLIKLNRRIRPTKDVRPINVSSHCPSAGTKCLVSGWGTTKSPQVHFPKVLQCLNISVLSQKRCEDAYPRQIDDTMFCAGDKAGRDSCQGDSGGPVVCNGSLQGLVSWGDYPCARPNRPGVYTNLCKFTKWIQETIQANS

Trypsin-3 (Homo sapiens) = target: T3, Trypsin-3 (Homo sapiens) (UniProt P35030); assay: Inhibition of Trypsin 3 (unknown origin) assessed as inhibition of release of AMC fluorescent product using […] as substrate at 10 uM incubated for 30 mins by microplate reader relative to control
T3 sequence (whole entry): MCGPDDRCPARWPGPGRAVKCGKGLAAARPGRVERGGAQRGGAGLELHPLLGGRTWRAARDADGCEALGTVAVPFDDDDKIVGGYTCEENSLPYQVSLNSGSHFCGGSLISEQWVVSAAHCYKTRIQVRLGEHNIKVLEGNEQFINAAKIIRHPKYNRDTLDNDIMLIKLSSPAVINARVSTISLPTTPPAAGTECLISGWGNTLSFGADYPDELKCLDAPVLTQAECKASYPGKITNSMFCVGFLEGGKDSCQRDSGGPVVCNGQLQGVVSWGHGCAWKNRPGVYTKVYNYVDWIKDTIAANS

[4] = target: Procathepsin L (Homo sapiens) (UniProt P07711); assay: Inhibition of Cathepsin L (unknown origin) assessed as inhibition of release of AMC fluorescent product using Z-LR-AMC as substrate at 10 uM incubated for 30 mins by microplate reader relative to control; outline: as §1
Chain of Procathepsin L (Homo sapiens) (P07711 114-333 limits assumed): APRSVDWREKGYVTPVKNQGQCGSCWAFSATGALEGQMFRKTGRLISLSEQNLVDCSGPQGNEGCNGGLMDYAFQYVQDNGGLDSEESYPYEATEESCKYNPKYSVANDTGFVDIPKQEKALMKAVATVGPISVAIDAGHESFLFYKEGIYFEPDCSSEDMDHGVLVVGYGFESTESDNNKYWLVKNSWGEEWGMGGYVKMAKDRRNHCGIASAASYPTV

[5] = target: T4, Kallikrein-13 (Homo sapiens) (UniProt Q9UKR3); assay: Inhibition of KLK13 (unknown origin) assessed as inhibition of release of AMC fluorescent product using H-VPR-AMC as substrate at 10 uM incubated for 30 mins by microplate reader relative to control
T4 sequence (whole entry): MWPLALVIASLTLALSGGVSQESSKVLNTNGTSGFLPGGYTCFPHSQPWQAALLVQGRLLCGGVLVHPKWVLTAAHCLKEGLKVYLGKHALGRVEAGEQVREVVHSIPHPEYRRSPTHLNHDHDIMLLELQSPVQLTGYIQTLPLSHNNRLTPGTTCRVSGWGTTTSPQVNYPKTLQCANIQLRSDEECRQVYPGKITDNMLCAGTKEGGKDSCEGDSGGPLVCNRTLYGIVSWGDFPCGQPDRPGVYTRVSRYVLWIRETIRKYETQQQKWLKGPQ

[6] = target: Kallikrein-7 (Homo sapiens) (UniProt P49862); assay: Inhibition of KLK7 (unknown origin) assessed as inhibition of release of AMC fluorescent product using MeO-Suc-RPY-AMC as substrate at 10 uM incubated for 30 mins by microplate reader relative to control
Chain of Kallikrein-7 (Homo sapiens) (P49862 30-253 limits assumed): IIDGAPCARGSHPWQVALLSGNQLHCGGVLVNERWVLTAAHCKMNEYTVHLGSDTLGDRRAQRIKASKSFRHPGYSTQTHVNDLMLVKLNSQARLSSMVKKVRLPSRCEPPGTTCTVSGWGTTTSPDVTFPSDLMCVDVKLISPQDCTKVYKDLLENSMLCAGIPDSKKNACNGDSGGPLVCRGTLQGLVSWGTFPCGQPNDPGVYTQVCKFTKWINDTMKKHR

Homo sapiens = organism: Homo sapiens; assay: Inhibition of Matriptase (unknown origin) assessed as inhibition of release of AMC fluorescent product using […] as substrate at 10 uM incubated for 30 mins by microplate reader relative to control
Plasminogen = Plasminogen (Homo sapiens, UniProt P00747); assay: Inhibition of plasmin (unknown origin) assessed as release of AMC fluorescent product using Boc-QAR-AMC as substrate incubated for 30 mins by microplate reader
Chain of Plasminogen (P00747 97-580 limits assumed): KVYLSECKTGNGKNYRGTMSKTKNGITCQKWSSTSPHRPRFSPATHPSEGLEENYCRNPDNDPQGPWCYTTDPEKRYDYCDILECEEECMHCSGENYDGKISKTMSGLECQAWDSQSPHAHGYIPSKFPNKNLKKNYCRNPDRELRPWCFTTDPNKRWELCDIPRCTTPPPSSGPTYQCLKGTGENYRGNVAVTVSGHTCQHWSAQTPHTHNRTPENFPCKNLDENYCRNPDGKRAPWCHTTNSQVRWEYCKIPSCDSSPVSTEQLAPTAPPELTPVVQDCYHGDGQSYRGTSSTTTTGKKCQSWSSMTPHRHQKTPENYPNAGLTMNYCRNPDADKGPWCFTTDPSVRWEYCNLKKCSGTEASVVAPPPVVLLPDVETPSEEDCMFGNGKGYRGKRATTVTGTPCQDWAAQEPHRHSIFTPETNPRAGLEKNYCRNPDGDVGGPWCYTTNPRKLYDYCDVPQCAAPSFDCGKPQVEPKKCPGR
Chain of Plasminogen (P00747 581-810 limits assumed): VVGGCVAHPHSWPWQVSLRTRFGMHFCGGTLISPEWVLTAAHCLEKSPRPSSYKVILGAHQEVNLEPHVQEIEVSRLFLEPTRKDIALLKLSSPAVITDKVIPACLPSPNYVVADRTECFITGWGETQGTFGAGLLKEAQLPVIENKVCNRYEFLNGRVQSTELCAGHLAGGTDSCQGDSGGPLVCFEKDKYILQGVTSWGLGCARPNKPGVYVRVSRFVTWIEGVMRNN

[7] = target: T5, Kallikrein-11 (Homo sapiens) (UniProt Q9UBX7); assay: Inhibition of KLK11 (unknown origin) assessed as inhibition of release of AMC fluorescent product using Boc-QAR-AMC as substrate at 10 uM incubated for 30 mins by microplate reader relative to control
T5 sequence (whole entry): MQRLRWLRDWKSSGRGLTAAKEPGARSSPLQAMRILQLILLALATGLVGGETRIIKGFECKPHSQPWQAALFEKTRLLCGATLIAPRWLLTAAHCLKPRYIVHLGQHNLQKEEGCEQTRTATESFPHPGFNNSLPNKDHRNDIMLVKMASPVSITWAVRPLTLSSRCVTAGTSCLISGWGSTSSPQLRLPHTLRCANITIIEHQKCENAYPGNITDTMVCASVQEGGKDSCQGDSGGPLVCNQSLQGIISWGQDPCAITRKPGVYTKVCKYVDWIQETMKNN

Kallikrein-1 = Kallikrein-1 (Homo sapiens, UniProt P06870); assay: Inhibition of KLK1 (unknown origin) assessed as release of AMC fluorescent product using H-PFR-AMC as substrate incubated for 30 mins by microplate reader
Chain of Kallikrein-1 (P06870 whole entry): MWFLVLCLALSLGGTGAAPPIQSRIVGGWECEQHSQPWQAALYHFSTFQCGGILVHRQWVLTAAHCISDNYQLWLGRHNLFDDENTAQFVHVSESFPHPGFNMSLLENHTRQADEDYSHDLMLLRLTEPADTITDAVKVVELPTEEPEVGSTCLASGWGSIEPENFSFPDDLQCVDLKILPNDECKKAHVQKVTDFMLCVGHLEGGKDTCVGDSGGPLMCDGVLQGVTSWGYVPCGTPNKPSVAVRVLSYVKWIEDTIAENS

SMILES	inhibition (Caspase-3 (Homo sapiens))	inhibition [1]	inhibition [2]	inhibition (Trypsin (Homo sapiens))	inhibition [3]	inhibition (Trypsin-3 (Homo sapiens))	inhibition [4]	inhibition [5]	inhibition [6]	inhibition (Homo sapiens)	IC50 (Plasminogen)	inhibition [7]	IC50 (Kallikrein-1)
CC(C)(C)c1ccc(O)c(C(=O)Nc2ccc(CN)cc2)c1.Cl	11%	11%	1.5%	5%	35%	15%	20%	5%	9%	0%	21.3 µM	56%	38.6 µM
Cl.NCc1ccc(NC(=O)c2ccc3ccccc3c2O)cc1	10%	18%	11%	34%	22%	30%	30%	2%	0%	29%	10.2 µM	80%	21.3 µM
Cl.NCc1ccc(NC(=O)c2cc3ccccc3cc2O)cc1	5%	6%	5%	25%	4%	36%	25%	19%	6%	8%	7.4 µM	45%	5.1 µM
CC(C)c1ccc(C(=O)Nc2ccc(CN)cc2)c(O)c1	13%	6%	12%	91%	24%	73%	1%	15%	7%	13%	4.8 µM	75%	8.4 µM

Continued, values first:

inhibition (Caspase-3 (Homo sapiens))	inhibition [1]	inhibition [2]	inhibition (Trypsin (Homo sapiens))	inhibition [3]	inhibition (Trypsin-3 (Homo sapiens))	inhibition [4]	inhibition [5]	inhibition [6]	inhibition (Homo sapiens)	IC50 (Plasminogen)	inhibition [7]	IC50 (Kallikrein-1)	SMILES
0%	0%	3%	15%	5%	20%	32%	10%	12%	0%	9.2 µM	39%	26.3 µM	Cc1ccc(C(=O)Nc2ccc(CN)cc2)c(O)c1.Cl
10%	9%	4%	32%	0%	21%	27%	12%	11%	0%	6.7 µM	88%	49.4 µM	Cc1ccc2ccc(C(=O)Nc3ccc(CN)cc3)c(O)c2c1
3%	10%	16%	41%	31%	32%	28%	0%	10%	37%	3.3 µM	0%	16.1 µM	COc1ccc2c(O)c(C(=O)Nc3ccc(CN)cc3)ccc2c1
